Assays:
[1] = target: Rho-associated protein kinase 2 (Homo sapiens, UniProt O75116); experiment: Inhibition of recombinant human ROCK2 (11 to 552 residues) using KEAKEKRQEQIAKRRRLSSLRASTSKSGGSQK as substrate incubated for 40 mins in presence of [gamma-33P]ATP by radiometric scintillation assay
[2] = target: Rho-associated protein kinase 1 (Homo sapiens, UniProt Q13464); experiment: Inhibition of recombinant human ROCK1 (17 to 535 residues) using KEAKEKRQEQIAKRRRLSSLRASTSKSGGSQK as substrate incubated for 40 mins in presence of [gamma-33P]ATP by radiometric scintillation assay
Rho-associated protein kinase 1, sequence (Q13464 whole entry, the tested form may be a part): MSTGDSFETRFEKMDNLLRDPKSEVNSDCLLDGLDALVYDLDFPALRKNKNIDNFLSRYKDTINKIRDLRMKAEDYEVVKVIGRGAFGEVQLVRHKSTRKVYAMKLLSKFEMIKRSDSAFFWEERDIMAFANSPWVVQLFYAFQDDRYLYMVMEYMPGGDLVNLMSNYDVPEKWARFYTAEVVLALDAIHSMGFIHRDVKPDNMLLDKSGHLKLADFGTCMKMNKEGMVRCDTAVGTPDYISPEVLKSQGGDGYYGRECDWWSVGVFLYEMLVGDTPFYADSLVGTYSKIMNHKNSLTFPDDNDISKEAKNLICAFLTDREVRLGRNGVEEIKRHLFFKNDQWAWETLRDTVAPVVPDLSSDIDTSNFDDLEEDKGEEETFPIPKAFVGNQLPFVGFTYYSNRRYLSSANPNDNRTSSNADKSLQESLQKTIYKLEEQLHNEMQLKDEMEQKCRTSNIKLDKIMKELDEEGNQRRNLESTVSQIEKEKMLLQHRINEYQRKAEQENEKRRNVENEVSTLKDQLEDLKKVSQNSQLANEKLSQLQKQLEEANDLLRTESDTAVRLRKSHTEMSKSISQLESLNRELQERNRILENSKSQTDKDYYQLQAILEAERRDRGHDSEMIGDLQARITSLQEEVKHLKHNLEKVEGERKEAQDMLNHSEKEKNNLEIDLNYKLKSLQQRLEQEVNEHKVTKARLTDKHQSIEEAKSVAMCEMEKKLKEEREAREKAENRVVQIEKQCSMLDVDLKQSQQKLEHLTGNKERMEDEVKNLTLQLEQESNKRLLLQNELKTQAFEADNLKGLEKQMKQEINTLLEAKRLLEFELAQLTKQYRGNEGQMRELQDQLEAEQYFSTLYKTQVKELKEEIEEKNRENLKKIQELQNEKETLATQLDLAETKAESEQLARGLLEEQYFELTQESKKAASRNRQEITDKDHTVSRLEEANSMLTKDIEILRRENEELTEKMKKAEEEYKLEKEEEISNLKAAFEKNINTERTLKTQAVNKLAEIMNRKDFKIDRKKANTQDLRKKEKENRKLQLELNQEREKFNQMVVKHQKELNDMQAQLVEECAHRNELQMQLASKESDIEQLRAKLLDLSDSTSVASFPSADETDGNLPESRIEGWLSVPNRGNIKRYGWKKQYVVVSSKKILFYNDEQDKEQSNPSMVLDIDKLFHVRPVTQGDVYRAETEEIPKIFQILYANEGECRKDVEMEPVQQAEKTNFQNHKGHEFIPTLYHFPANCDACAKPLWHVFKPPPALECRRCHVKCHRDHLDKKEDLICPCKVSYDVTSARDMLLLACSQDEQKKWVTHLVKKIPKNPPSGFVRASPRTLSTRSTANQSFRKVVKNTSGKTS
Method in brief: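 IC50 values determined through a commercial kinase profiling service, with ATP at 10 µM.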

Rho-associated protein kinase 2, sequence (O75116 whole entry, the tested form may be a part): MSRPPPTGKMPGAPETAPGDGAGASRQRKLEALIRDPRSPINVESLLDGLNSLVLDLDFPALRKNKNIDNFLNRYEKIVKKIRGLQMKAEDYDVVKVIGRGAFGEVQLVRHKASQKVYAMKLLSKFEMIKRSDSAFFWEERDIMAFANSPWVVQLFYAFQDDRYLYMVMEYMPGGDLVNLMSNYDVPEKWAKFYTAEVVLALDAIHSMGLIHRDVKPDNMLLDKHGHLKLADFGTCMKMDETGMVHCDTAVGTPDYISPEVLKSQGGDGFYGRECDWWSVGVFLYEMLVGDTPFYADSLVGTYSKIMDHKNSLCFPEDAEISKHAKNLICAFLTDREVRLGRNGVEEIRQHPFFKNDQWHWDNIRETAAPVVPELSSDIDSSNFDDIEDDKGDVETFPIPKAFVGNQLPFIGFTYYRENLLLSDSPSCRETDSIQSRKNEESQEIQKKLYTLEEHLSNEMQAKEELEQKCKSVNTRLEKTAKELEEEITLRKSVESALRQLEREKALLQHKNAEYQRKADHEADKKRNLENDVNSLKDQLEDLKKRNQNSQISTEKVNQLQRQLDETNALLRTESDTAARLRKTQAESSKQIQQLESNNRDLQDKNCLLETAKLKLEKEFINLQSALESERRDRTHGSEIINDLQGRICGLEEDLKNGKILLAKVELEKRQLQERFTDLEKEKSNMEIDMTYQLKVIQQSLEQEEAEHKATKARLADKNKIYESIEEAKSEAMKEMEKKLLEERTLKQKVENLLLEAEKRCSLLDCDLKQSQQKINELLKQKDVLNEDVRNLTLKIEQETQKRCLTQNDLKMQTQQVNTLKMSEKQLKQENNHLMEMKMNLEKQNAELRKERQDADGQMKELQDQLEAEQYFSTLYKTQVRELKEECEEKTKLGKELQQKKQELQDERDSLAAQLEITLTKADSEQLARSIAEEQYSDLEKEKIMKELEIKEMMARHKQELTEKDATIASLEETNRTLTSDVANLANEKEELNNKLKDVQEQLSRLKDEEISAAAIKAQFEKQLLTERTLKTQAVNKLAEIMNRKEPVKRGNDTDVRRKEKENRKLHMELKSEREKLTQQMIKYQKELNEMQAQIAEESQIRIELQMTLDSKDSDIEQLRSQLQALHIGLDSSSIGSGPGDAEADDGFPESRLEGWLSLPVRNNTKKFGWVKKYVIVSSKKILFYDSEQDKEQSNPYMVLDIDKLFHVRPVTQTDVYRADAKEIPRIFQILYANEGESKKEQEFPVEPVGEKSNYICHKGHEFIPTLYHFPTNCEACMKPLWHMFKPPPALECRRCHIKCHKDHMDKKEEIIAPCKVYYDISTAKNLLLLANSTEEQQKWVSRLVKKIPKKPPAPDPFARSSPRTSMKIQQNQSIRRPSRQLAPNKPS

SMILES | IC50 [1] [µM] | IC50 [2] [µM]
COc1cccc(Cn2cnc3sc(-c4cccnc4)cc3c2=O)c1 | 3.48 | > 10
COc1cccc(Cn2cnc3sc(-c4ccc(N)nc4)cc3c2=O)c1 | > 10 | > 10
COc1cc(Cn2cnc3sc(-c4ccnc5[nH]ccc45)cc3c2=O)cc(OC)c1 | 0.004 | 0.074
COc1cccc(Cn2cnc3sc(-c4ccc(-c5ccncc5)cc4)cc3c2=O)c1 | > 10 | > 10
COc1cccc(Cn2cnc3sc(-c4ccc5[nH]ncc5c4)cc3c2=O)c1 | 0.002 | 0.02
COc1ccc(Cn2cnc3sc(-c4ccnc(N)c4)cc3c2=O)cc1OC | 0.219 | > 10
COc1ccc(Cn2cnc3sc(-c4ccnc5[nH]ccc45)cc3c2=O)cc1 | 0.002 | 0.013
COc1cccc(Cn2cnc3sc(-c4ccnc5[nH]ccc45)cc3c2=O)c1 | 0.001 | 0.004
COc1cccc(Cn2cnc3sc(-c4cccc5[nH]ccc45)cc3c2=O)c1 | 0.583 | > 10
Nc1cc(-c2cc3c(=O)n(Cc4cccc(C(F)(F)F)c4)cnc3s2)ccn1 | 0.025 | 0.49
COc1cccc(Cn2ccc3cc(-c4ccc5[nH]ncc5c4)ccc3c2=O)c1 | 0.107 | 1.88
COc1cccc(Cn2cnc3cc(-c4ccc5[nH]ncc5c4)ccc3c2=O)c1 | 0.088 | 3.11
COc1cccc(Cn2cnc3sc(-c4ccncc4)cc3c2=O)c1 | 0.006 | 0.045
COc1cccc(Cn2cnc3sc(-c4ccnc(OC)c4)cc3c2=O)c1 | 6.91 | > 10
COc1cccc(CN2CCc3cc(-c4ccc5[nH]ncc5c4)ccc3C2=O)c1 | 0.632 | 2.06
COc1cccc(Cn2cnc3sc(-c4ccnc(C)c4)cc3c2=O)c1 | 0.042 | 2.51
COc1ccc(Cn2cnc3sc(-c4ccnc(N)c4)cc3c2=O)cc1 | 0.046 | 1.44
O=c1c2cc(-c3ccnc4[nH]ccc34)sc2ncn1Cc1cccc(F)c1 | 0.001 | 0.013
COc1cccc(Cn2ncc3cc(-c4ccc5[nH]ncc5c4)ccc3c2=O)c1 | 0.398 | > 10
COc1cccc(Cn2cnc3sc(-c4ccnc(Cl)c4)cc3c2=O)c1 | 0.501 | > 10
COc1ccc(Cn2cnc3sc(-c4ccnc5[nH]ccc45)cc3c2=O)cc1OC | 0.004 | 0.025
O=c1c2cc(-c3ccnc4[nH]ccc34)sc2ncn1Cc1cccc(C(F)(F)F)c1 | 0.007 | 0.11
COc1cccc(Cn2cnc3sc(-c4ccnc(N)c4)cc3c2=O)c1 | 0.001 | 0.018
Nc1cc(-c2cc3c(=O)n(Cc4cccc(F)c4)cnc3s2)ccn1 | 0.005 | 0.034
COc1cccc(Cn2cnc3sc(-c4ccnc(F)c4)cc3c2=O)c1 | 0.083 | 1.05
COc1cc(Cn2cnc3sc(-c4ccnc(N)c4)cc3c2=O)cc(OC)c1 | 0.058 | > 10
